Data set [1] concerns U-87 MG. In words: Antiproliferative activity against human U-87 MG cells assessed as cell viability at 50 uM measured after 24 to 48 hrs by MTT assay relative to control. It counts as functional, U-87MG ATCC. The following applies: time 24-48 hrs, read-out: Activity. The method, boiled down:
(§1)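 Cells seeded per well 24 h before treatment: HEK293 at 5.10^4, MCF7 at 4.10^4, U87MG at 10^5. Compounds were dissolved in DMSO (less than 1%) and diluted in DMEM, then incubated 24 and 48 h. Cells were washed with D-PBS and given MTT (from a 5 mg/mL stock) for 4 h, dissolved in DMSO, read at 540 nm. % viability = sample/control absorbance ×100. At least three independent experiments.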

In data set [2] the target is 3',5'-cyclic-AMP phosphodiesterase 4B (Homo sapiens, UniProt Q07343). Kind of data set: Inhibition of recombinant human PDE4B using […] as substrate measured after 90 mins by colorimetric assay. In outline: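 Recombinant human PDE4 was incubated with 0.5 μM 5′-cGMP plus 5′-nucleotidase for 90 min at 30°C. The reaction was stopped with termination buffer for 20 min at room temperature, and released phosphate was read at OD 620 nm. IC50 was determined from 6 inhibitor concentrations. Compound stocks were in DMSO (less than 1%), with at least triplicate runs, mean ± SD.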
Chain of 3',5'-cyclic-AMP phosphodiesterase 4B (Q07343 whole entry): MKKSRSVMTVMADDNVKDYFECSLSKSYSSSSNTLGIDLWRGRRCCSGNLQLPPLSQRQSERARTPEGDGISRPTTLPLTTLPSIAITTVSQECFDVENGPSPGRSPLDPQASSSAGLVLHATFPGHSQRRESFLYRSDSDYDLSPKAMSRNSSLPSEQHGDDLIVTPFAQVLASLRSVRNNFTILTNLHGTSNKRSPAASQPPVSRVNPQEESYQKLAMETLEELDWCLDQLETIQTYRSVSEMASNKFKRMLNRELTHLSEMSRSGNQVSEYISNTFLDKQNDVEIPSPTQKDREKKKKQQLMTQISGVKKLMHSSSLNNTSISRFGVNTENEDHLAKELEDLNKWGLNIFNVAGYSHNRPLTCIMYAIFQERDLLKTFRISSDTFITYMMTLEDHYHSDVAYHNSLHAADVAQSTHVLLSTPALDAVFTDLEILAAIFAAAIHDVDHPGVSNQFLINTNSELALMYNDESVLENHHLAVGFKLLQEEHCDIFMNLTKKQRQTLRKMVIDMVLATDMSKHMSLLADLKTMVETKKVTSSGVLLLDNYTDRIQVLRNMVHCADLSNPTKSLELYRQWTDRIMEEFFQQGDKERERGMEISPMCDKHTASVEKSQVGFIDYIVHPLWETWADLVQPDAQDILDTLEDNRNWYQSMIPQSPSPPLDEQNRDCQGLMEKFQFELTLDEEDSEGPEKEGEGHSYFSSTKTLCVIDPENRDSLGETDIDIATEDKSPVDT

The test system of data set [3] is U-87 MG. In words: Antiproliferative activity against human U-87 MG cells assessed as cell viability at 100 uM measured after 24 to 48 hrs by MTT assay relative to control. It counts as functional, U-87MG ATCC. The following applies: time 24-48 hrs, read-out: Activity. In outline:
as §1
(Formazan colour is commonly taken as a measure of viable cells.)

Data set [4] concerns U-87 MG. In words: Antiproliferative activity against human U-87 MG cells assessed as reduction in cell viability measured after 24 to 48 hrs by MTT assay. It counts as functional, cell-based, U-87MG ATCC. In outline:
as §1

The subject of data set [5] is HEK293. Kind of data set: Cytotoxicity against HEK293 cells assessed as reduction in cell viability measured after 24 to 48 hrs by MTT assay. The format is cell-based. The following applies: Homo sapiens. In outline:
as §1

The target of data set [6] is T1, Adenosine receptor A1 (Homo sapiens) (UniProt P30542).
T1 sequence (whole entry): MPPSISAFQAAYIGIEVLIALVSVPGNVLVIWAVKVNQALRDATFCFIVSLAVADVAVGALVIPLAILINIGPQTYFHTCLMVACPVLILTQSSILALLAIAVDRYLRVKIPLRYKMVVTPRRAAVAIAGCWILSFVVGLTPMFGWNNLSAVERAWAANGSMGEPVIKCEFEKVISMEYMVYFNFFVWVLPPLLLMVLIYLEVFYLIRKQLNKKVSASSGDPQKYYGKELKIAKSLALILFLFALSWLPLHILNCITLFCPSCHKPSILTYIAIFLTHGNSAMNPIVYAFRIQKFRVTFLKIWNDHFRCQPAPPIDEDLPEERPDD
In words: Displacement of [3H]DPCPX from recombinant human A1 adenosine receptor expressed in CHO cell membranes at 1 uM measured after 60 mins by liquid scintillation counting method relative to control. The following applies: Membrane. The method, boiled down:
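Membranes from CHO cells expressing recombinant hA1 (40 μg/tube) were incubated with 2 nM [3H]DPCPX and test compound at 1 μM in 50 mM Tris-HCl (pH 7.4, 10 mM MgCl2) for 60 min at 25°C. Bound radioligand was separated by GF/B filtration and counted by liquid scintillation. Results are given as percent inhibition of specific binding.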
A general note: Loss of bound radioactivity is the signal in a displacement assay; it reports binding, not function.

For data set [7], the system named is U-87 MG. Kind of data set: Antiproliferative activity against human U-87 MG cells assessed as cell viability at 5 uM measured after 24 to 48 hrs by MTT assay relative to control. It counts as functional, U-87MG ATCC. The following applies: time 24-48 hrs, read-out: Activity. The method, boiled down:
as §1

Data set [8] has as its system MCF7. In words: Antiproliferative activity against human MCF7 cells assessed as reduction in cell viability measured after 24 to 48 hrs by MTT assay. It counts as functional, cell-based. The method, boiled down: as §1
Data set [9] has as its system U-87 MG. Kind of data set: Antiproliferative activity against human U-87 MG cells assessed as cell viability at 10 uM measured after 24 to 48 hrs by MTT assay relative to control. The format is functional, U-87MG ATCC. The following applies: time 24-48 hrs, read-out: Activity. The method, boiled down:
as §1

The target of data set [10] is Adenosine receptor A2a (Homo sapiens) (UniProt P29274). Kind of data set: Displacement of [3H]ZM241385 from recombinant human A2A adenosine receptor expressed in HEK293 cell membranes at 1 uM measured after 60 mins by liquid scintillation counting method relative to control. The following applies: Membrane. In outline:
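HEK293 membranes expressing hA2A (20 μg/tube) were incubated with 15 nM [3H]ZM241385 and 1 μM test compound for 60 min at 25°C in 50 mM Tris-HCl, pH 7.4, 10 mM MgCl2. The reaction was stopped by GF/B filtration, followed by scintillation counting. Read-out was percent inhibition of specific binding.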

The nature of data set [11]: (§2) Cytotoxicity against HEK293 cells assessed as cell viability at 100 uM measured after 24 to 48 hrs by MTT assay relative to control. The format is cell-based. The following applies: human, HEK293 cells, time 24-48 hrs, read-out: Activity. The method, boiled down: as §1
The test system of data set [12] is HEK293. Described as §2. The format is cell-based. The following applies: human, hek293, 100 µM, time 24-48 hrs. The method, boiled down:
as §1

The target in data set [13] is T2, Adenosine receptor A2b (Homo sapiens) (UniProt P29275).
T2 sequence (whole entry): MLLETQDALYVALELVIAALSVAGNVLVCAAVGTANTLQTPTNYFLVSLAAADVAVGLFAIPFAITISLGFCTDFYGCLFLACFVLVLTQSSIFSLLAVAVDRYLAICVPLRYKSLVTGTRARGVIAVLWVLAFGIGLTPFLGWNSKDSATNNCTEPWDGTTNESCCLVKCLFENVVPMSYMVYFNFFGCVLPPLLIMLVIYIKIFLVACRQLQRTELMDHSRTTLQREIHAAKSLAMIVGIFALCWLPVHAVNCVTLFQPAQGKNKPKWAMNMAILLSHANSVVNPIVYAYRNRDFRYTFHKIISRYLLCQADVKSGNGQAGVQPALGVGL
In words: Displacement of [3H]ZM241385 from A2B adenosine receptor (unknown origin) at 10 uM measured after 60 mins by liquid scintillation counting method relative to control.

Data set [14] addresses T2, Adenosine receptor A2b (Homo sapiens). In words: Displacement of [3H]ZM241385 from A2B adenosine receptor (unknown origin) at 1 uM measured after 60 mins by liquid scintillation counting method relative to control.

The record followed here is ChEMBL document CHEMBL4706654, “Novel cyanothiouracil and cyanothiocytosine derivatives as concentration-dependent selective inhibitors of U87MG glioblastomas: Adenosine receptor binding and potent PDE4 inhibition” (Eur J Med Chem, 2021).

The IC50 is the concentration at which inhibition is half-maximal. In general, inhibition refers to the relative decrease from the control value, in per cent.

Chain of Adenosine receptor A2a (Homo sapiens) (P29274 whole entry): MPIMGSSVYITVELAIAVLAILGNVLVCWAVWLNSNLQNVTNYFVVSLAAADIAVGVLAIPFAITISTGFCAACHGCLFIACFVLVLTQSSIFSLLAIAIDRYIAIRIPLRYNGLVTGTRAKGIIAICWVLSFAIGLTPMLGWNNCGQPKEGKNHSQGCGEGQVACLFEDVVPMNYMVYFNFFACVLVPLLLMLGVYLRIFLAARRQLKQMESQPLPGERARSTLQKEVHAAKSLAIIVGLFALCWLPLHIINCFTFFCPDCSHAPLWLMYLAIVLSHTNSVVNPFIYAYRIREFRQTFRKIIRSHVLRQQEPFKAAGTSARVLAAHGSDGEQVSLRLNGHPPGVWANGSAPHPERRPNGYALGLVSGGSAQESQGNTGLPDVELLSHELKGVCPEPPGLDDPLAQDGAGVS

Turning to `COc1ccc(-c2nc(C)c(C(=O)CSc3nc(-c4ccc(OC)c(OC)c4)c(C#N)c(=O)[nH]3)s2)cc1`, in data set [1], the viability at 50 µM was 22.2%. Further, the concentration for half-maximal inhibition (IC50) in data set [2] is 17.1 µM; in [4] it was 12.5 µM; in data set [5] it was 23.3 µM; in data set [8] it was 24 µM. For the same molecule, in data set [3], the viability at 100 µM amounted to 5.39%. For the same molecule, the inhibition in [6] was found to be 2.5%; in [10], 8.5%. Also, in [7], the viability at 5 µM was found to be 81.2%. The viability at 10 µM in data set [9] is 57.6%.

With `Cc1nc(-c2ccccc2)sc1C(=O)CSc1nc(N)c(C#N)c(-c2ccc(Cl)cc2)n1`, in [1], the viability at 50 µM turned out to be 44.3%. In addition, the viability at 100 µM is over 50% in data set [11] and 17.1% in data set [3]. Moreover, the IC50 in [2] is 32.3 µM; in [4], 10.8 µM; in data set [8], 20.2 µM. In addition, the viability at 5 µM in data set [7] was 62.9%. Further, the viability at 10 µM in [9] worked out at 58.8%. Moreover, the inhibition in data set [10] is -9.9%.

For the molecule `COc1ccc(-c2nc(SCC(=O)c3sc(-c4ccccc4)nc3C)[nH]c(=O)c2C#N)cc1OC`, the viability at 50 µM in [1] was 21.4%. Further, the IC50 is over 100 µM in data set [2], 15.3 µM in data set [4], 91.8 µM in data set [5] and 63.7 µM in data set [8]. Moreover, in [3], the viability at 100 µM was 6.48%. Further, the inhibition in data set [6] came out at 10%; in data set [10], 12%. For the same molecule, in [7], the viability at 5 µM was 80.8%. For the same molecule, the viability at 10 µM in [9] is 69.8%.

On to `Cc1nc(-c2ccc(Cl)cc2)sc1C(=O)CSc1nc(N)c(C#N)c(-c2ccc(Cl)cc2)n1`, for which, in data set [1], the viability at 50 µM was 15.5%. For the same molecule, the IC50 in [2] was 24.1 µM; in data set [4], 3.42 µM; in data set [5], 73 µM; in data set [8], 12.5 µM. In addition, in data set [3], the viability at 100 µM was found to be 1.65%. In addition, the inhibition in [6] was -3.7%; in [10], 1.8%. Also, in [7], the viability at 5 µM was found to be 46.1%. Besides, in data set [9], the viability at 10 µM stood at 37.3%.

`COc1ccc(-c2nc(C)c(C(=O)CSc3nc(N)c(C#N)c(-c4ccccc4)n3)s2)cc1`: in data set [1], the viability at 50 µM is 16.5%. The Activity in [12] is over 50%. Also, the figures for the half-maximal inhibitory concentration (IC50) in data set [2], in data set [4] and in data set [8] were 11.2 µM, 8.54 µM and 72.1 µM, respectively. Also, the viability at 100 µM in [3] was 5.25%. Also, the inhibition in [6] was -2.8%; in data set [10], -2.6%. In addition, the viability at 5 µM in [7] is 61.8%. Moreover, the viability at 10 µM in data set [9] amounted to 57.8%.

`COc1ccc(-c2nc(C)c(C(=O)CSc3nc(N)c(C#N)c(-c4ccc(Cl)cc4)n3)s2)cc1`: the viability at 50 µM in [1] is 23.1%. Besides, the 50% inhibitory concentration (IC50) came out at 0.97 µM in [2], 4.54 µM in data set [4], 39.2 µM in data set [5] and 11.2 µM in data set [8]. In addition, in data set [3], the viability at 100 µM came out at 3.9%. In addition, the inhibition is 1.1% in data set [6] and -7.1% in data set [10]. Besides, the viability at 5 µM in data set [7] is 51.4%. Further, the viability at 10 µM in data set [9] was determined as 44%.

In the case of `COc1ccc(-c2nc(SCC(=O)c3sc(-c4ccccc4)nc3C)nc(N)c2C#N)cc1`, the viability at 50 µM in [1] is 33.8%. Also, the viability at 100 µM in data set [11] was over 50%; in [3], 17.2%. Besides, the half-maximal inhibitory concentration (IC50) was determined as 33.1 µM in [2], 14 µM in [4] and 27.2 µM in data set [8]. In addition, the inhibition in data set [6] is -4.6%; in data set [10], 0.8%. Also, the viability at 5 µM in data set [7] came out at 68.8%. The viability at 10 µM in data set [9] turned out to be 60.8%.

As to `Cc1nc(-c2ccccc2)sc1C(=O)CSc1nc(N)c(C#N)c(-c2ccccc2)n1`, the viability at 50 µM in [1] worked out at 26.3%. For the same molecule, the IC50 in [2] was over 100 µM; in data set [4], 28.9 µM; in data set [5], 46.7 µM; in data set [8], 30.1 µM. The inhibition was 9.5% in [6] and 6.5% in [10]. In data set [7], the viability at 5 µM is 103%. The viability at 10 µM in [9] came to 93%.

As to `Cc1nc(-c2ccc(Cl)cc2)sc1C(=O)CSc1nc(N)c(C#N)c(-c2ccccc2)n1`, the viability at 50 µM in [1] worked out at 15.2%. The results for the viability at 100 µM in data set [11] and in [3] were over 50% and 4.59%, respectively. Further, the figures for the IC50 in data set [2], in [4] and in data set [8] were 22.1 µM, 11.4 µM and 25.2 µM, respectively. Further, the values for the inhibition in data set [6] and in data set [10] were 8.7% and -1.4%, respectively. In addition, in data set [7], the viability at 5 µM was 71.1%. In addition, the viability at 10 µM in [9] stood at 67.9%.

In the case of `COc1ccc(-c2nc(SCC(=O)c3sc(-c4ccc(Cl)cc4)nc3C)nc(N)c2C#N)cc1`, in data set [1], the viability at 50 µM is 17.8%. For the same molecule, the viability at 100 µM was over 50% in [11] and 0.79% in data set [3]. The IC50 was 18.1 µM in [2], 10.6 µM in data set [4] and 10.1 µM in data set [8]. In addition, the inhibition in [6] came to 1.2%. Further, the viability at 5 µM in data set [7] was determined as 69.7%. The viability at 10 µM in data set [9] stood at 64.5%.

Consider `COc1ccc(-c2nc(C)c(C(=O)CSc3nc(N)c(C#N)c(-c4ccc(OC)cc4)n3)s2)cc1`, for which the inhibition in data set [13] is 49%; in data set [6], 9%; in [14], 18%. The viability at 50 µM in [1] was 13%. Besides, the Activity in data set [12] was over 50%. For the same molecule, the IC50 worked out at 3.15 µM in data set [2], 1.56 µM in data set [4] and 24.3 µM in [8]. In data set [3], the viability at 100 µM was 0.26%. Besides, the viability at 5 µM in data set [7] was found to be 35.6%. Further, the viability at 10 µM in data set [9] is 28.7%.
